ChEMBL document CHEMBL4251571, “Design, syntheses and lipid accumulation inhibitory activities of novel resveratrol mimics” (Eur J Med Chem, 2018)
Active and inactive are the calls of the source. No cut-off for these calls is given here.

What was measured:
[1] = tested on: 3T3-L1; assay: Inhibition of triglyceride accumulation in mouse 3T3L1 cells after 3 days; assay type: functional, cell-based; details: in the assay text read “after 6 days” for “after 3 days”
Procedure, shortened: (§1)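 3T3-L1 preadipocytes differentiated from 2 days post-confluence: 3 days in DMEM/10% FBS with insulin, dexamethasone, 0.5 mM IBMX and biotin, then 3 days with insulin only. Compounds in DMSO (0.1% DMSO vehicle) given on days 0 and 3. Berberine as positive control. Cells washed in ice-cold PBS and lysed; triglyceride measured with a commercial kit. Reported as TG relative to […] cells, mean ± SD of three independent experiments.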

[2] = tested on: 3T3-L1; assay: Inhibition of triglyceride accumulation in mouse 3T3L1 cells at 1 to 10 uM after 6 days by ORO staining-based microscopic method; assay type: functional, cell-based
Procedure, shortened: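 Differentiating 3T3-L1 cells received compounds in DMSO with the differentiation cocktail over 6 days, with 0.1% DMSO vehicle and berberine control. On day 6, cells fixed 1 h in 10% formaldehyde/PBS at room temperature and stained 30 min with fresh Oil Red O. After water washes, they were imaged at 10× magnification under constant light settings. Undifferentiated cells served as reference.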

[3] = tested on: 3T3-L1; assay: Upregulation of SIRT1 protein expression in mouse 3T3L1 cells at 10 uM after 3 days by Western blotting method; assay type: functional, cell-based
Procedure, shortened: (§2)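 3T3-L1 lysates were made in NP-40/deoxycholate/SDS buffer with protease and phosphatase inhibitors, then transferred to membranes. Membranes were blocked 2 h in 5% skim milk/TBST and probed with antibodies to phospho-Thr172 and total AMPKα, phospho-Ser79 and total ACC, SIRT1, PPARγ, SREBP-1c and FABP4. Detection was by ECL, with densitometry normalized to α-tubulin. Mean ± SD of 3 independent experiments.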

[4] = tested on: 3T3-L1; assay: Downregulation of FABP4 mRNA expression in mouse 3T3L1 cells at 10 uM after 3 days by RT-qPCR method; assay type: functional, cell-based
Procedure, shortened: (§3)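 Compounds were added to 3T3-L1 cells during cocktail-induced differentiation. Total RNA was extracted with RNAiso plus, and 1 µg was reverse-transcribed before real-time qPCR. Mouse primers were used for AMPK, ACC, SREBP-1c and FABP4. Mean ± SD of 3 independent experiments versus vehicle.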

[5] = species on record: Mus musculus; assay: Induction of AMPKalpha phosphorylation in mouse 3T3L1 cells assessed as increase in ACC phosphorylation at 10 uM after 3 days by Western blotting method relative to control; assay type: cell-based; procedure, shortened: as §2
[6] = tested on: 3T3-L1; assay: Upregulation of SIRT1 mRNA expression in mouse 3T3L1 cells at 10 uM after 3 days by qRT-PCR method; assay type: functional, cell-based
[7] = species on record: Mus musculus; assay: Induction of AMPKalpha phosphorylation in mouse 3T3L1 cells at 10 uM after 3 days by Western blotting method relative to control; assay type: cell-based; procedure, shortened: as §2
[8] = tested on: 3T3-L1; assay: Inhibition of triglyceride accumulation in mouse 3T3L1 cells at 10 uM after 3 days relative to control; assay type: functional; details: 3T3-L1, 72 h; procedure, shortened: as §1
[9] = Cytotoxicity against HEK293T cells after 24 hrs by MTT assay; assay type: cell-based, HEK-293T; details: human
Procedure, shortened: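 HEK293T seeded 5000/well, grown overnight, then exposed to a range of compound concentrations for 24 h with 0.5% DMSO vehicle. MTT (0.05 mg/well) added for 4 h, formazan dissolved in DMSO, absorbance read at 492 nm after 20 min shaking. Percentage computed as (A experiment − A blank)/(A control − A blank).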

[10] = tested on: 3T3-L1; assay: Downregulation of PPARgamma mRNA expression in mouse 3T3L1 cells at 10 uM after 3 days by RT-qPCR method; assay type: functional, cell-based
[11] = tested on: 3T3-L1; assay: Effect on ACC mRNA expression in mouse 3T3L1 cells at 10 uM after 3 days by qRT-PCR method; assay type: functional, cell-based; procedure, shortened: as §3
[12] = tested on: 3T3-L1; assay: Downregulation of SREBP-1c mRNA expression in mouse 3T3L1 cells at 10 uM after 3 days by RT-qPCR method; assay type: functional, cell-based; procedure, shortened: as §3
[13] = tested on: 3T3-L1; assay: Effect on AMPKalpha mRNA expression in mouse 3T3L1 cells at 10 uM after 3 days by qRT-PCR method; assay type: functional, cell-based; procedure, shortened: as §3
[14] = tested on: 3T3-L1; assay: Downregulation of SREBP-1c protein expression in mouse 3T3L1 cells at 10 uM after 3 days by Western blotting method; assay type: functional, cell-based; procedure, shortened: as §2
[15] = tested on: 3T3-L1; assay: Downregulation of PPARgamma protein expression in mouse 3T3L1 cells at 10 uM after 3 days by Western blotting method; assay type: functional, cell-based; procedure, shortened: as §2
[16] = tested on: 3T3-L1; assay: Downregulation of FABP4 protein expression in mouse 3T3L1 cells at 10 uM after 3 days by Western blotting method; assay type: functional, cell-based; procedure, shortened: as §2

O=c1cc(O)cc(/C=C/c2cccs2)[nH]1
inhibition [1]: Dose-dependent effect

COc1ccc2cc3[n+](cc2c1OC)CCc1cc2c(cc1-3)OCO2
inhibition [2]: Active

O=c1cc(O)cc(/C=C/C2CCCCC2)[nH]1
Activity [3]: Active | Activity [4]: Active | fold change (FC) [5]: 2.98 | Activity [6]: Active | inhibition [2]: Active | fold change (FC) [7]: 3.45 | inhibition at 10 µM [8]: 78.4% | CC50 at 24 h [9]: 13.8 µM | Activity [10]: Active | Activity [11]: inactive | inhibition [1]: Dose-dependent effect | Activity [12]: Active | Activity [13]: inactive

Oc1ccc(/C=C/c2cc(O)cc(O)c2)cc1 [RESVERATROL]
inhibition [2]: Active | CC50 at 24 h [9]: 22.8 µM

O=c1cc(O)cc(/C=C/c2ccccc2Cl)[nH]1
inhibition [1]: Dose-dependent effect

O=c1cc(O)cc(/C=C/c2ccccc2)[nH]1
inhibition [1]: Dose-dependent effect

O=c1cc(O)cc(/C=C/c2ccco2)[nH]1
inhibition [1]: Dose-dependent effect

Cc1ccc(/C=C/c2cc(O)cc(=O)[nH]2)o1
Activity [3]: Active | Activity [4]: Active | fold change (FC) [5]: 4.12 | Activity [6]: Active | inhibition [2]: Active | fold change (FC) [7]: 3.1 | Activity [14]: Active | Activity [15]: Active | CC50 at 24 h [9]: > 1000 µM | Activity [10]: Active | Activity [11]: inactive | inhibition [1]: Dose-dependent effect | Activity [12]: Active | Activity [13]: inactive | Activity [16]: Active
